Assay results of several laboratories.
Compare with care: the assays were run in different laboratories. In brackets after ≈: the same amount, converted by molar mass.
Organism: Cryptococcus neoformans

Structure (SMILES)	observed	technique	strain	time	measurement	value
O=C(CCCCCCCCCC[P+](c1ccccc1)(c1ccccc1)c1ccccc1)Nc1ccc(O)c(O)c1.[Br-]	microbial growth	broth dilution	ATCC208821	24 h	MIC	> 32 µg/mL
C#CCCCCCCCCC=CCC(O)CC(O)CO (stereo not drawn)	microbial growth	broth dilution	ATCC90113		IC50	> 8 µg/mL
C[C@@H]1[C@H](O)[C@@H](C)/C=C/C=C/C=C/C=C/C=C/C=C/C=C/[C@H](O[C@@H]2O[C@H](C)[C@@H](O)[C@H](N)[C@@H]2O)C[C@@H]2O[C@](O)(C[C@@H](O)C[C@@H](O)[C@H](O)CC[C@@H](O)C[C@@H](O)CC(=O)O[C@H]1C)C[C@H](O)[C@H]2C(=O)O	microbial growth		ATCC90113		MIC	1.25 µg/mL (≈ 1.35 µM)
C[C@@H]1[C@H](O)[C@@H](C)/C=C/C=C/C=C/C=C/C=C/C=C/C=C/[C@H](O[C@@H]2O[C@H](C)[C@@H](O)[C@H](N)[C@@H]2O)C[C@@H]2O[C@](O)(C[C@@H](O)C[C@@H](O)[C@H](O)CC[C@@H](O)C[C@@H](O)CC(=O)O[C@H]1C)C[C@H](O)[C@H]2C(=O)O	microbial growth		ATCC90113		IC50	1.14 µg/mL (≈ 1.23 µM)
OC(Cn1cncn1)(Cn1cncn1)c1ccc(F)cc1F	microbial growth	broth dilution	ATCC208821	24 h	MIC	8 µg/mL (≈ 26.1 µM)
Cl.Oc1cccc2c1[nH]c1c(C3=CC4(O)CC/C=C\CCCCN5CCC3C3(CC6/C=C\CCCCN6C43)C5)nccc12 (single isomer, unassigned; (+))	microbial growth		ATCC90113		IC50	2.69 µg/mL
O=C(CCc1cc(O)c(O)c(O)c1)NCCCCCCCC[P+](c1ccccc1)(c1ccccc1)c1ccccc1.[Br-]	microbial growth	broth dilution	ATCC208821	24 h	MIC	> 32 µg/mL
C[C@@H]1[C@H](O)[C@@H](C)/C=C/C=C/C=C/C=C/C=C/C=C/C=C/[C@H](O[C@@H]2O[C@H](C)[C@@H](O)[C@H](N)[C@@H]2O)C[C@@H]2O[C@](O)(C[C@@H](O)C[C@@H](O)[C@H](O)CC[C@@H](O)C[C@@H](O)CC(=O)O[C@H]1C)C[C@H](O)[C@H]2C(=O)O	microbial growth	broth dilution	ATCC90113		IC50	0.24 µg/mL (≈ 0.26 µM)
C[C@@H]1[C@H](O)[C@@H](C)/C=C/C=C/C=C/C=C/C=C/C=C/C=C/[C@H](O[C@@H]2O[C@H](C)[C@@H](O)[C@H](N)[C@@H]2O)C[C@@H]2O[C@](O)(C[C@@H](O)C[C@@H](O)[C@H](O)CC[C@@H](O)C[C@@H](O)CC(=O)O[C@H]1C)C[C@H](O)[C@H]2C(=O)O	microbial killing		ATCC90113		MFC	0.68 µM (≈ 0.628 µg/mL)
